Laboratory results published in ChEMBL document CHEMBL3992496, “Oligonucleotide transition state analogues of saporin L3” (Eur J Med Chem, 2017).
pIC50, pKi: −log10 of the molar value.

Legend:
[1] = Competitive inhibition of Saponaria officinalis saporin L3 expressed in yeast using RNA A10 as substrate preincubated for 10 mins followed substrate addition by luciferase assay
[2] = Competitive inhibition of Saponaria officinalis saporin L1 using RNA A10 as substrate preincubated for 10 mins followed substrate addition by continuous luciferase assay
[3] = Competitive inhibition of Saponaria officinalis saporin L3 A14C mutant expressed in yeast using yeast tRNA as substrate
Method in brief: (§1)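 Saporin L3 A14C, secreted from yeast and purified. Substrate held fixed: isolated rabbit 80S ribosomes (100 nM) or yeast tRNA (1.0 mg/mL). Inhibitor preincubated with enzyme 10 min for slow-onset binding before substrate, then adenine release read by coupled luciferase method. Ki* taken from competitive inhibition fit.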

[4] = Competitive inhibition of Saponaria officinalis saporin L3 expressed in yeast using rabbit rRNA as substrate
Method in brief: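 Saporin L3 secreted from yeast cultures and purified to near-homogeneity. Substrate was isolated rabbit 80S ribosomes purified in-house, fixed at 100 nM, with concentration from A260. Inhibitor at varying concentrations was preincubated with enzyme for 10 min. K_i* was taken as slow-onset competitive inhibition.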

[5] = Competitive inhibition of Saponaria officinalis saporin L3 A14C mutant expressed in yeast using rabbit rRNA as substrate; method in brief: as §1
[6] = Competitive inhibition of Saponaria officinalis saporin L3 expressed in yeast using yeast tRNA as substrate
[7] = Inhibition of yeast expressing Saponaria officinalis saporin L3 A14C mutant-mediated suppression of luciferase mRNA translation in rabbit reticulocyte extract preincubated with protein for 10 mins followed by addition of rabbit reticulocyte translation system for 90 mins by luciferase assay
Method in brief: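 Rabbit reticulocyte lysate translation of luciferase-encoding mRNA. 10 nM SAP A14C preincubated 10 min with increasing inhibitor in pH 7.4 buffer, then added to translation mix, 30 °C, 90 min. Luciferase luminescence read. Control contained top inhibitor concentration without enzyme. Percent translation vs log inhibitor fit to dose-response curve for EC50.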

Structure (SMILES) | pKi [1] | also measured
CO[C@@H]1[C@H](OP(=O)(O)OC[C@H]2CN(Cc3c[nH]c4c(N)ncnc34)C[C@@H]2OP(=O)(O)OC[C@H]2O[C@@H](n3cnc4c(=O)[nH]c(N)nc43)[C@H](OC)[C@@H]2OP(=O)(O)OCCCO)[C@@H](CO)O[C@H]1n1cnc2c(=O)[nH]c(N)nc21 | 7.98 | 
CO[C@@H]1[C@H](O)[C@@H](COP(=O)(O)O[C@H]2[C@@H](OC)[C@H](n3cnc4c(=O)[nH]c(N)nc43)O[C@@H]2COP(=O)(O)O[C@H]2CN(Cc3c[nH]c4c(N)ncnc34)C[C@@H]2COP(=O)(O)OC2[C@@H](OC)[C@H](n3cnc4c(=O)[nH]c(N)nc43)O[C@@H]2CO)O[C@H]1n1cnc2c(N)ncnc21 (stereo partly drawn) | 8.21 | 
CO[C@@H]1[C@H](OP(=O)(O)OC[C@H]2CN(Cc3c[nH]c4c(N)ncnc34)C[C@@H]2OP(=O)(O)OCCCO)[C@@H](COP(=O)(O)OCCCO)O[C@H]1n1cnc2c(=O)[nH]c(N)nc21 | 6.73 | 
CO[C@@H]1[C@H](OP(=O)(O)OCCCO)[C@@H](COP(=O)(O)O[C@H]2CN(CCc3c[nH]c4c(N)ncnc34)C[C@@H]2COP(=O)(O)OCCCO)O[C@H]1n1cnc2c(=O)[nH]c(N)nc21 | 7.91 | 
CO[C@@H]1[C@H](O)[C@@H](COP(=O)(O)O[C@H]2CN(Cc3c[nH]c4c(N)ncnc34)C[C@@H]2CO)O[C@H]1n1cnc2c(=O)[nH]c(N)nc21 | 4.67 | 
CO[C@@H]1[C@H](OP(=O)(O)OCCCO)[C@@H](COP(=O)(O)OCC(COP(=O)(O)OCCCO)NCc2c[nH]c3c(N)ncnc23)O[C@H]1n1cnc2c(=O)[nH]c(N)nc21 (stereo partly drawn) |  | pKi [2]: 7.36
CO[C@@H]1[C@H](O)[C@@H](COP(=O)(O)O[C@H]2CN(Cc3c[nH]c4c(N)ncnc34)C[C@@H]2COP(=O)(O)OCCCO)O[C@H]1n1cnc2c(=O)[nH]c(N)nc21 | 7.71 | 
CO[C@@H]1[C@H](OP(=O)(O)OCCCO)[C@@H](COP(=O)(O)O[C@H]2CN(Cc3c[nH]c4c(N)ncnc34)C[C@@H]2COP(=O)(O)OCCCO)O[C@H]1n1cnc2c(=O)[nH]c(N)nc21 | 8.48 | pKi [3]: 8.08; pKi [4]: 8.17; pKi [5]: 8.27; pKi [6]: 8.00; pIC50 [7]: 7.89
CO[C@@H]1[C@H](OP(=O)(O)OC[C@H]2O[C@@H](n3cnc4c(=O)[nH]c(N)nc43)[C@H](OC)[C@@H]2OP(=O)(O)OC[C@H]2CN(Cc3c[nH]c4c(N)ncnc34)C[C@@H]2OP(=O)(O)OCCCO)[C@@H](CO)O[C@H]1n1cnc2c(=O)[nH]c(N)nc21 | 6.67 | 
CO[C@@H]1[C@H](OP(=O)(O)OCCCO)[C@@H](COP(=O)(O)O[C@H]2CN(Cc3c[nH]c4c(N)ncnc34)C[C@@H]2CO)O[C@H]1n1cnc2c(=O)[nH]c(N)nc21 | 4.97 | 
CO[C@@H]1[C@H](O)[C@@H](COP(=O)(O)O[C@H]2CN(Cc3c[nH]c4c(N)ncnc34)C[C@@H]2COP(=O)(O)OC2[C@@H](OC)[C@H](n3cnc4c(=O)[nH]c(N)nc43)O[C@@H]2CO)O[C@H]1n1cnc2c(=O)[nH]c(N)nc21 (stereo partly drawn) | 7.48 | 
CO[C@@H]1[C@H](OP(=O)(O)OC[C@H]2CN(Cc3c[nH]c4c(N)ncnc34)C[C@@H]2OP(=O)(O)OC[C@H]2O[C@@H](n3cnc4c(=O)[nH]c(N)nc43)[C@H](OC)[C@@H]2OP(=O)(O)OCCCO)[C@@H](COP(=O)(O)OCCCO)O[C@H]1n1cnc2c(=O)[nH]c(N)nc21 | 8.13 | 
CO[C@@H]1[C@H](OP(=O)(O)OCCCO)[C@@H](COP(=O)(O)OCC(CNCc2c[nH]c3c(N)ncnc23)COP(=O)(O)OCCCO)O[C@H]1n1cnc2c(=O)[nH]c(N)nc21 (mixture of isomers) | 7.57 | 
